# Experimental data published in PubChem BioAssay.
# Calls of active or inactive are those of the source.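 Rule for the calls, unless noted: active = fluorescence slope higher than the sample average by over 3 SD (cut at about -0.22 in these data, passing the limit was not always enough); inactive = the rest.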
# Columns and labels:
# [1] = inhibitors of TNFa-induced NFkB p65 translocation, primary screen, imaging, HUVEC, MLSMR starter and 10KST1 sets (AID 438;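 active = inhibition above 20% together with a positive visual image hit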;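 note: compound added about 3h40 before a 20 min TNFalpha stimulation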;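 for inhibition: signal is the nuclear over cytoplasmic p65 intensity ratio per well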); settings: HUVEC TNFa-induced p65 nuclear translocation; cell count: measured here: nuclei count (cytotoxicity indicator), at 2.08 µM; inhibition: at 2 µM, stronger effect = higher value, 0% TNFa-plus-vehicle, 100% no-TNFa wells
# [2] = inhibitors of E-selectin induction by TNFa, primary screen, imaging, HUVEC, immunofluorescence, MLSMR starter and 10KST1 sets (AID 487;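 active = visually confirmed hit in the image check and inhibition above 20%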;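 for inhibition: signal is fraction of cell area covered by stained E-selectin grains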;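 for nuclei count: 100% = median nuclei count of all wells on the same plate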); settings: HUVEC TNFalpha-induced E-selectin immunofluorescence imaging, at 2 µM; inhibition: stronger effect = higher value; nuclei count: measured here: cell number, toxicity
# [3] = DUSP6 inhibitors restoring Erk phosphorylation by chemical complementation, primary imaging in DUSP6-transfected HeLa (AID 609;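 active = compounds giving at least 50% inhibition in the cell-based MKP-3 phosphatase rescue imaging test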;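 for inhibition: phospho-Erk level distribution per well compared with pooled transfected vehicle control wells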); settings: HeLa MKP-3 transfected, phospho-Erk imaging KS statistic, at 10 µM, cells stimulated with TPA for 15 min
# [4] = biological target: Dual specificity protein phosphatase 6 (Homo sapiens) (UniProt Q16828); test: as above; settings: HeLa MKP-3 transfected, phospho-Erk imaging KS statistic; at 10 µM; stronger effect = higher value; cells stimulated with TPA for 15 min
# [5] = biological target: Voltage-gated potassium channel subunit beta-2 (Rattus norvegicus) (UniProt P62483); test: KvBeta enzyme negative modulators, primary screen, biochemical, NADPH fluorescence (AID 622); settings: recombinant KvBeta, 4-cyanobenzaldehyde reduction, at 10 µM, stronger effect = higher value;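 note: slope of raw intensity against log time taken from 70 to 1610 s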
# [6] = biological target: Voltage-gated potassium channel subunit beta-2 (Rattus norvegicus) (UniProt P62483); test: KvBeta positive modulators, primary screen, biochemical, NADPH fluorescence (AID 623;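 active = NADPH fluorescence slope more negative than the mean of all samples by about 3 SD, 99.7% confidence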;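 note: fluorescence intensity change per second fitted from 20 to 320 s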); settings: Recombinant KvBeta, NADPH fluorescence decrease slope, 10 min; at 10 µM; stronger effect = lower value
# [7] = biological target: Alpha-2C adrenergic receptor (Homo sapiens) (UniProt P18825); test: modulators of alpha2C/GIRK thallium flux, primary screen, cell-based, HEK293 alpha2C/GIRK1/2 (AID 624;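 active = fluorescence slope after compound addition differing from the mean of all screened samples at 99.7% confidence, in either direction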;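 note: slope of fluorescence ratio to pre-addition baseline per second over 15 to 24 s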); settings: thallium flux BTC fluorescence, at 10 µM, actives lie on both sides
# [8] = inhibitors of larval lipid processing in zebrafish, primary screen, whole organism, PED6 fluorescence, gall bladder and intestine (AID 686;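 active = a full or partial loss of lipid-probe fluorescence in the fish gall bladder, intestine or both, judged by eye; inactive = no fluorescence loss, or compound toxic to the fish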;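 note: larvae 5 to 7 days old with five fish per well; signal comes from phospholipase A2 cleavage of quenched PED6 carried via bile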); settings: Zebrafish larvae PED6 lipid processing, fluorescence scoring; screened at 20 µM (by protocol)
# Procedure, shortened: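 Incubation: overnight exposure of larvae to compound plus PED6 / Test system: live zebrafish larvae aged 5-7 days, whole organism / Amount: 5 larvae per well / Read-out basis: visual per-well fluorescence inhibition score / Signal: visual fluorescence microscopy scoring of gall bladder, gut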
# [9] = inhibitors of Chlamydomonas gravitaxis, primary screen, whole organism, Chlamydomonas reinhardtii, WT vs cilia-less mutant, absorbance, 96-well (AID 463189;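 active = inhibition at or above 50% relative to wild type and mutant plate controls; inactive = inhibition below 50%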;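 note: 0% = wild type cc124 cells in DMSO and 100% = ciliumless bld1 mutant cells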); settings: OD600 absorbance, 2 days, at 10 µM, stronger effect = higher value
# [10] = measured here: cell density z-score
# [11] = measured here: nuclear c-Myc green intensity z-score
# [12] = measured here: nuclear pErk red intensity z-score, stronger effect = higher value
# Chain of Dual specificity protein phosphatase 6 (Homo sapiens) (Q16828 whole entry, looked up): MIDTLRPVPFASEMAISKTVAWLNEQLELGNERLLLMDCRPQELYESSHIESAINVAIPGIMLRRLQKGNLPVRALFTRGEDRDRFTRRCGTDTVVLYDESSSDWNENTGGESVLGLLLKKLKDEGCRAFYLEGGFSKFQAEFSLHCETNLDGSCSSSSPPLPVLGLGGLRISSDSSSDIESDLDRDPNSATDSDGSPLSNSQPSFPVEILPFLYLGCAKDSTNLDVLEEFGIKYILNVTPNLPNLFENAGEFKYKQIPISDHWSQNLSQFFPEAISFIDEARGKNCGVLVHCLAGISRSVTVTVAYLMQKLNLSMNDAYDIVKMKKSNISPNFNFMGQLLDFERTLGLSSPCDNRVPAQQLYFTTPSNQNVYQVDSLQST
# Chain of Alpha-2C adrenergic receptor (Homo sapiens) (P18825 whole entry, looked up): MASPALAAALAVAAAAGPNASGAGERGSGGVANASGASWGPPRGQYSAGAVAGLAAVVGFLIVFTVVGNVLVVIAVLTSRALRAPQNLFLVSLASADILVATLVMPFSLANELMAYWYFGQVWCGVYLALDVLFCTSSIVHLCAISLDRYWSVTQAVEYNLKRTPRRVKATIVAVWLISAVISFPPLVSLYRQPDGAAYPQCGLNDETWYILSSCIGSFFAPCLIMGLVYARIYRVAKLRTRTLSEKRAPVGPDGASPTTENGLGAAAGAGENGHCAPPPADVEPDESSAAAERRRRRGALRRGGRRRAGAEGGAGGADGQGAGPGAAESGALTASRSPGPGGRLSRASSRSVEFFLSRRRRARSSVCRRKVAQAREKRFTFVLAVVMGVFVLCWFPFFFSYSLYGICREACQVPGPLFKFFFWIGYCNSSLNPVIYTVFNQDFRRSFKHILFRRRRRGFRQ
# Chain of Voltage-gated potassium channel subunit beta-2 (Rattus norvegicus) (P62483 whole entry, looked up): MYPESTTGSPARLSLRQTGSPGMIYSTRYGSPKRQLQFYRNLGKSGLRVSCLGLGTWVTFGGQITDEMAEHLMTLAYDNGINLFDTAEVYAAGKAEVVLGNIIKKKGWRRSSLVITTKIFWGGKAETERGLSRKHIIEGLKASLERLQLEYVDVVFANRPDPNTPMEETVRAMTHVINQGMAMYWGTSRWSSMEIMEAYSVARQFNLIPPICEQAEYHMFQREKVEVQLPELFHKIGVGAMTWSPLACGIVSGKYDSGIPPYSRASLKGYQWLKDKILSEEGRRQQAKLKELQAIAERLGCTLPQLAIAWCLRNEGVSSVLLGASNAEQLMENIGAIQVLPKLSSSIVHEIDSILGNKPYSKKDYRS
SMILES,cell count [1],inhibition [1],inhibition [2],nuclei count [2] [%],"z-score [3, 10]","z-score [3, 11]","z-score [3, 12]",inhibition [4],fluorescence slope [5],NADPH fluorescence slope [6],slope [7],outcome [8],inhibition [9]
COc1cccc(-c2nc(NCC3CCCO3)c3ccccc3n2)c1O (stereo unspecified),553,-3.3% (inactive),-74.2% (inactive),131,-1.22,0.707,0.124,1.6e-07% (inactive),-0.34 (inactive),-2.8e-05 (inactive),0.00373 (inactive),inactive,55.5% (active)
c1cncc(Oc2cccc(Oc3cccnc3)c2)c1,388,-2.6% (inactive),-116% (inactive),133,-0.336,0.96,-0.973,-2.07% (inactive),-0.426 (inactive),-1.4e-05 (inactive),0.00527 (inactive),inactive,-16% (inactive)
CCCOc1ccc(/C(O)=C2/C(=O)C(=O)N(CCN3CCOCC3)C2c2ccccc2)cc1 (stereo unspecified),365,-10.5% (inactive),-132% (inactive),144,-0.109,0.153,0.743,-0.159% (inactive),-0.426 (inactive),-6.6e-05 (inactive),0.00576 (inactive),inactive,-3.19% (inactive)
COc1ccc2c(c1)nc(N)n2Cc1ccccc1,570,-4.4% (inactive),15% (inactive),168,2.35,-1.31,1.13,15.8% (inactive),-0.388 (inactive),-2.5e-05 (inactive),0.004 (inactive),inactive,12.8% (inactive)
O=C(O)c1ccc(OCCn2ccnc2)cc1,490,-6.5% (inactive),-141% (inactive),185,-0.78,-1.02,1.25,26.5% (inactive),-0.473 (inactive),-0.000213 (inactive),0.00534 (inactive),inactive,0.065% (inactive)
CN1C2C=C3C(C#N)=C(N)C(C#N)(C#N)[C@@H](c4cccs4)C3C1CC2 (stereo partly specified),494,-6.5% (inactive),-7.4% (inactive),116,0.352,-1.56,0.939,22.7% (inactive),-0.419 (inactive),2.6e-06 (inactive),0.00481 (inactive),inactive,-3.84% (inactive)
CCN(CC)c1ccc2cc(C(=O)Nc3ccccn3)c(=O)oc2c1,384,-12% (inactive),0.4% (inactive),80.2,-0.204,0.482,0.701,-2.07% (inactive),-0.433 (inactive),-2.6e-05 (inactive),0 (inactive),inactive,20.3% (inactive)
COc1ccc(OC)c2c1CCC2=O,434,-0.5% (inactive),3.9% (inactive),102,-0.357,-1.08,-0.0279,-1.12% (inactive),-0.0756 (inactive),8.5e-06 (inactive),0.00599 (inactive),inactive,9.78% (inactive)
CCN1CCCC1Cn1cnc2c([nH]c3ccc(C)cc32)c1=O (stereo unspecified),319,-6.8% (inactive),13.2% (inactive),160,-0.0977,0.977,0.149,9.42% (inactive),-0.357 (inactive),-0.000123 (inactive),0.00693 (inactive),inactive,128% (active)
COC(=O)C1=C(C)N=C2SC(C)C(=O)N2C1c1cccc(F)c1 (stereo unspecified),346,-0.4% (inactive),-96.3% (inactive),129,0.762,-0.181,-0.313,12.3% (inactive),-0.485 (inactive),-4.6e-05 (inactive),0.00444 (inactive),inactive,-8.16% (inactive)
CCOC(=O)CSc1nnc2n(C3CCCCC3)c(=O)c3c4c(sc3n12)CCCC4,650,-11.4% (inactive),-104% (inactive),146,-1.05,-0.745,-0.835,1.75% (inactive),-0.533 (inactive),-0.0001 (inactive),0.00612 (inactive),inactive,-1.33% (inactive)
Cc1ccc2[nH]c3c(c2c1)CCCC3C(N)=O (stereo unspecified),548,-27.5% (inactive),-103% (inactive),183,-1.12,0.929,-1.27,-16.8% (inactive),-0.508 (inactive),-2.9e-05 (inactive),0.00527 (inactive),inactive,3.14% (inactive)
Cc1c(/C(O)=C2\C(=O)C(=O)N(CCN(C)C)C2c2cccs2)cnn1-c1ccccc1 (stereo unspecified),544,1.9% (inactive),-68.6% (inactive),127,1.03,-0.0076,0.683,-5.26% (inactive),-0.578 (inactive),-3.3e-05 (inactive),0.00515 (inactive),inactive,-16.4% (inactive)
CN(C)CCCOC(=O)C1c2ccccc2Oc2ccccc21,542,1.3% (inactive),31.3% (inactive),169,-1.43,-0.729,0.0446,-8.76% (inactive),-0.329 (inactive),-1.7e-05 (inactive),0.00512 (inactive),inactive,8% (inactive)
CCOC(=O)c1c(C)n(C)c2ccc(OC)c(NC(=O)CN3CCCCC3)c12,343,-2.7% (inactive),-15% (inactive),132,-1.53,-1.22,2.07,-6.59% (inactive),-0.46 (inactive),-0.000136 (inactive),0.00641 (inactive),inactive,-10.1% (inactive)
Cc1cccc(Nc2ncnc3ccccc23)c1,458,-5.2% (inactive),-1% (inactive),123,-0.619,0.167,-0.509,18.2% (inactive),-0.519 (inactive),-6.7e-05 (inactive),0.00506 (inactive),inactive,2.93% (inactive)
CCCc1cc(-n2ccnc2C)n2c(nc3ccccc32)c1C#N,536,-42.1% (inactive),-109% (inactive),153,-0.822,-0.981,0.35,-15% (inactive),-0.415 (inactive),-3.2e-05 (inactive),0.00567 (inactive),inactive,4.33% (inactive)
COC(=O)C1=C(N)Oc2cc(C)oc(=O)c2C1c1ccncc1 (stereo unspecified),346,-2.7% (inactive),29.3% (inactive),149,-0.595,-0.189,1.46,-2.59% (inactive),-0.404 (inactive),-0.000149 (inactive),0.00558 (inactive),active; weak signal in gallbladder and intestine,28.1% (inactive)
COc1ccc2[nH]c(C)c(C(=O)CN3CCc4cc(OC)c(OC)cc4C3)c2c1,520,3.2% (inactive),7.5% (inactive),117,-1.28,1.53,-1.2,-8.76% (inactive),-0.205 (inactive),-2e-05 (inactive),0.00464 (inactive),inactive,22.2% (inactive)
COc1ccc(OC)c(C2=Nn3c(nnc3-c3ccco3)SC2)c1,675,1.9% (inactive),-139% (inactive),150,-0.0454,1.22,0.484,-2.47% (inactive),-0.399 (inactive),-0.000127 (inactive),0.00666 (inactive),inactive,-10.3% (inactive)
O=C(NCc1ccccc1)c1ccc(=O)[nH]n1,328,-0.3% (inactive),-132% (inactive),98.8,-0.814,0.951,-1.98,11.3% (inactive),-0.456 (inactive),-0.00047 (inactive),0.00499 (inactive),inactive; toxic,-6.14% (inactive)
c1cc(-c2nnc3sc(C4CCCCC4)nn23)ccn1,660,-3% (inactive),-26.6% (inactive),150,0.217,-0.0752,0.0462,-7.86% (inactive),-0.419 (inactive),-0.00016 (inactive),0.00483 (inactive),inactive,70.8% (active)
COc1ccc(/C(O)=C2/C(=O)C(=O)N(CCN3CCOCC3)C2c2ccccn2)cc1 (stereo unspecified),316,-13.6% (inactive),25.6% (inactive),75.8,-1.25,0.879,1.18,-7.79% (inactive),-0.44 (inactive),-1.3e-05 (inactive),0.00633 (inactive),inactive,25.9% (inactive)
COC(=O)CCc1c(C)[nH]c(C(=O)OCc2ccccc2)c1C,596,-4.1% (inactive),-34% (inactive),179,-1.2,-0.0699,0.772,-5.89% (inactive),-0.487 (inactive),-0.00013 (inactive),0.00445 (inactive),inactive,-0.974% (inactive)
CCOC(=O)c1[nH]c2cc3c(cc2c1NC(=O)CN1CCC2(CC1)OCCO2)OCO3,466,-3.8% (inactive),7.6% (inactive),111,0.45,1.98,-0.82,22.8% (inactive),-0.0748 (inactive),5.8e-07 (inactive),0.00639 (inactive),inactive,-16.4% (inactive)
S=c1nc(-c2ccccc2)[nH]n1-c1ccccc1,339,-3.4% (inactive),-90.9% (inactive),110,1.6,-1.83,-0.637,11.4% (inactive),-0.454 (inactive),3.3e-06 (inactive),0.0253 (active),inactive,-5.69% (inactive)
Cc1ccnc(N2CCN(c3cc(C)c(C#N)c4nc5ccccc5n34)CC2)c1,572,7.2% (inactive),-151% (inactive),125,0.222,0.0486,-0.157,13.9% (inactive),-0.408 (inactive),-8.8e-06 (inactive),0.00554 (inactive),inactive,-4.75% (inactive)
